According to ChEMBL document CHEMBL2375286, “Design and synthesis of a series of α-benzyl phenylpropanoic acid-type peroxisome proliferator-activated receptor (PPAR) gamma partial agonists with improved aqueous solubility” (Bioorg Med Chem, 2013):
In brackets after ≈: the same amount, converted by molar mass. Activity calls are given as the source filed them. No cut-off for these calls is given here.

Key:
[1] = target: T1, Peroxisome proliferator-activated receptor gamma (Homo sapiens) (UniProt P37231); assay: Agonist activity at human PPAR-gamma1 LBD (176 to 477) transfected in african green monkey CV1 cells after 40 hrs by beta galactosidase-based luciferase reporter gene assay relative to rosiglitazone; format: cell-based; conditions: CV-1
T1 sequence (whole entry): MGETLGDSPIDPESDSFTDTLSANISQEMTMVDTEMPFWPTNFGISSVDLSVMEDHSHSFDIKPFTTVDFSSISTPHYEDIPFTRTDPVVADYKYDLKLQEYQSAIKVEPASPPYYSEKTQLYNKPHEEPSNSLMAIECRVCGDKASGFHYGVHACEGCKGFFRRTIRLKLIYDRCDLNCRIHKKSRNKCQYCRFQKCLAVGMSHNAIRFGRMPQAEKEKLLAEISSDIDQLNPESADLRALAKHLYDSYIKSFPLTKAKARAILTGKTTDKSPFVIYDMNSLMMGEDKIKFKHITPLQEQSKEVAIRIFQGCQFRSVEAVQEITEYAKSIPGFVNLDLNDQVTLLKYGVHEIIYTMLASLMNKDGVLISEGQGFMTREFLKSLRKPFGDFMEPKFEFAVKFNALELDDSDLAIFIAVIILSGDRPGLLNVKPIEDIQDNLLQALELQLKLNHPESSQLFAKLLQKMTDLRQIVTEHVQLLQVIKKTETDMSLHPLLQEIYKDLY
How it was run: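 GAL4-PPAR chimera transactivation in CV-1 cells (0.5×10^5/well, 24 h), lipofected 5 h with 30 ng receptor plasmid, 250 ng MH100x4-tk-luc reporter, 350 ng pCMX-βGAL normalisation plasmid, 120 ng pGEM4 carrier. Compounds for 40 h. Luciferase and βGAL read from lysates. Activity scaled between 0.1% DMSO (minimum) and 10^-5 M rosiglitazone maleate (maximum). EC50 = concentration giving 50% maximal reporter activity.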

[2] = Thermodynamic solubility of the compound in phosphate buffer at pH 7.2 to 7.4 after 48 hrs by UV-HPLC analysis; format: physicochemical; conditions: read-out: Therm_solubility
How it was run: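 About 1 mg of compound ground and suspended in 1.0 mL phosphate buffer (pH 7.2–7.4), then shaken 48 h at 25 °C. Suspension filtered (0.45 μm), filtrate diluted in CH3CN and analysed by HPLC with UV detection at 254 nm. Concentration taken from a calibration curve and corrected for dilution.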

[3] = target: T2, Peroxisome proliferator-activated receptor gamma (Homo sapiens, UniProt P37231); assay: Agonist activity at human PPAR-gamma1 LBD (176 to 477) transfected in african green monkey CV1 cells after 40 hrs by beta galactosidase-based luciferase reporter gene assay; format: cell-based, CV-1
T2 sequence (P37231 whole entry): T1 sequence (whole entry)
How it was run: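 CV-1 cells seeded at 0.5×10^5 per well, cultured 24 h, then lipofected for 5 h. Transfection mix: 30 ng GAL4-PPAR chimeric receptor plasmid, 250 ng MH100x4-tk-luc reporter, 350 ng pCMX-βGAL for normalization, 120 ng pGEM4 carrier. Compounds added for 40 h, then luciferase and βGAL read in lysates. Activity scaled between 0.1% DMSO (minimum) and 10^-5 M rosiglitazone maleate (maximum). EC50 is the concentration giving 50% of maximal reporter activity.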

[4] = system: OCUM-2MD3; assay: Induction of apoptosis in human OCUM-2MD3 cells after 72 hrs by Hoechst 33342/propidium iodide staining-based fluorescence microscopy; format: functional, cell-based
How it was run: (§1)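 OCUM-2MD3 cells grown in DMEM/F12 (1:1); OUMS-24 normal fibroblasts grown in DMEM; both media with 10% FBS, 100 μg/mL kanamycin and 0.5 μg/mL Fungizone. Cells plated, incubated 24 h, then treated with compound at 1–100 μM for 72 h. Stained with 1 μg/mL Hoechst 33342 plus 5 μg/mL propidium iodide for 20 min in the dark and examined by fluorescence microscopy. Cells with fragmented or shrunken nuclei counted as apoptotic; result given as % increase over DMSO control.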

[5] = Induction of apoptosis in human OUMS-24 cells after 72 hrs by Hoechst 33342/propidium iodide staining-based fluorescence microscopy; format: cell-based; conditions: oums-24, 72 h; how it was run: as §1
[6] = Induction of apoptosis in human OUMS-24 cells at 100 uM after 72 hrs by Hoechst 33342/propidium iodide staining-based fluorescence microscopy; format: cell-based; conditions: oums-24, 72 h; how it was run: as §1
[7] = system: OCUM-2MD3; assay: Induction of apoptosis in human OCUM-2MD3 cells at 10 to 100 uM after 72 hrs by Hoechst 33342/propidium iodide staining-based fluorescence microscopy; format: functional, cell-based; how it was run: as §1
[8] = target: T3, Peroxisome proliferator-activated receptor gamma (Mus musculus) (UniProt P37238); assay: Agonist activity at PPAR-gamma in mouse 3T3-L1 cells assessed as adipocyte differentiation after 6 days by Oil Red O staining; format: cell-based
T3 sequence (whole entry): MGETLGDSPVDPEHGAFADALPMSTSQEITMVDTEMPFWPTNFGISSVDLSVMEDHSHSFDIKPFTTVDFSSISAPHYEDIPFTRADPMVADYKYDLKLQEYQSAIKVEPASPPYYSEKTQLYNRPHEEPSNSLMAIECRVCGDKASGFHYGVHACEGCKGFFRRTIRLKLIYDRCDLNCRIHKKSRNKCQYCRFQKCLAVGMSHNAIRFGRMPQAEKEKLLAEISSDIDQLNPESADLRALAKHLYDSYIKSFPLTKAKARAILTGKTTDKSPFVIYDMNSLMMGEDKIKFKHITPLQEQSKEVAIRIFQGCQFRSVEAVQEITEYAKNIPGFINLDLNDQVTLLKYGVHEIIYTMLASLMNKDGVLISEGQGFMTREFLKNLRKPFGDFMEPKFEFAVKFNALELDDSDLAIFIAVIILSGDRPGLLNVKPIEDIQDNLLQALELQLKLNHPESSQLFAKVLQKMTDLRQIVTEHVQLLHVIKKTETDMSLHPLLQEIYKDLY
How it was run: (§2)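 3T3-L1 cells grown in DMEM with 10% FBS. At confluence, differentiation started with 1 μM dexamethasone, 0.5 mM IBMX and 5 μg/mL insulin for 2 days. Ligands then added at 1–1000 nM. After 6 days cells stained with Oil Red O and adipogenesis read as absorbance at OD550. Error bars are SD.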

[9] = target: T3, Peroxisome proliferator-activated receptor gamma (Mus musculus); assay: Agonist activity at PPAR-gamma in mouse 3T3-L1 cells assessed as adipocyte differentiation at 1 to 1000 nM after 6 days by Oil Red O staining; format: cell-based; how it was run: as §2
[10] = target: T3, Peroxisome proliferator-activated receptor gamma (Mus musculus); assay: Agonist activity at PPAR-gamma in mouse 3T3-L1 cells assessed as induction of triglyceride accumulation at 1 to 1000 nM after 6 days by Oil Red O staining; format: cell-based; how it was run: as §2
[11] = target: T3, Peroxisome proliferator-activated receptor gamma (Mus musculus); assay: Partial agonist activity at PPAR-gamma in mouse 3T3-L1 cells assessed as adipocyte differentiation at […] after 6 days by Oil Red O staining; format: cell-based; how it was run: as §2

Efficacy [1] [%]	solubility thermodynamic at 48 h [2] [µg/mL]	EC50 [3] [nM]	SMILES	further results
95	< 1	49.5	CCCOc1ccc(C[C@@H](Cc2ccccc2)C(=O)O)cc1CNC(=O)c1ccc(-c2ccccc2F)cc1	–
108	34.1 (≈ 67 µM)	1690	CCCOc1ccc(C[C@@H](Cc2ccccc2)C(=O)O)cc1CNC(=O)c1ccc(-c2ccncc2)cc1	–
99.7	< 1	28.7	CCCOc1ccc(C[C@@H](Cc2ccccc2)C(=O)O)cc1CNC(=O)c1ccc(-c2cccc(F)c2)cc1	–
113	17 (≈ 33.4 µM)	186	CCCOc1ccc(C[C@@H](Cc2ccccc2)C(=O)O)cc1CNC(=O)c1ccc(-c2ccccn2)cc1	–
–	–	–	CCc1ccc(CCOc2ccc(CC3SC(=O)NC3=O)cc2)nc1 (centres undefined) [PIOGLITAZONE]	Activity [4]: Dose-dependent effect; Activity [5]: Non-toxic
100	69.5 (≈ 137 µM)	844	CCCOc1ccc(C[C@@H](Cc2ccccc2)C(=O)O)cc1CNC(=O)c1ccc(-c2cccnc2)cc1	–
104	< 1	103	CCCOc1ccc(C[C@@H](Cc2ccccc2)C(=O)O)cc1CNC(=O)c1ccc(-c2ccc(F)cc2)cc1	–
76	< 1	65.2	CCCOc1ccc(C[C@@H](Cc2ccccc2)C(=O)O)cc1CNC(=O)c1ccc(-c2cccs2)cc1	–
82.7	190 (≈ 373 µM)	3100	CCCOc1ccc(C[C@@H](Cc2ccccc2)C(=O)O)cc1CNC(=O)c1ccc(-c2cncnc2)cc1	–
–	< 1	–	CCCOc1ccc(C[C@H](Cc2ccccc2)C(=O)O)cc1CNC(=O)c1ccc(C23CC4CC(CC(C4)C2)C3)cc1	Activity [6]: Toxic; Activity [4]: Dose-dependent effect; Activity [7]: Active
–	–	–	CCCOc1ccc(C[C@H](CC)C(=O)O)cc1CNC(=O)c1ccc(C23CC4CC(CC(C4)C2)C3)cc1	Activity [8]: Dose-dependent effect; Activity [9]: Active; Activity [10]: Active
65	301 (≈ 591 µM)	34.6	CCCOc1ccc(C[C@@H](Cc2ccccc2)C(=O)O)cc1CNC(=O)c1ccc(-c2ncccn2)cc1	Activity [9]: Active; Activity [11]: Active; Activity [10]: Active; Activity [4]: Dose-dependent effect
72.7	< 1	73.8	CCCOc1ccc(C[C@@H](Cc2ccccc2)C(=O)O)cc1CNC(=O)c1ccc(-c2ccccc2C)cc1	–
58.2	32.2 (≈ 63.2 µM)	714	CCCOc1ccc(C[C@@H](Cc2ccccc2)C(=O)O)cc1CNC(=O)c1ccc(-c2cnccn2)cc1	–
95.7	< 1	85.9	CCCOc1ccc(C[C@@H](Cc2ccccc2)C(=O)O)cc1CNC(=O)c1ccc(-c2ccccc2)cc1	–
